Measured values taken from ChEMBL document CHEMBL1125812, “Synthesis of two cyclopentenyl-3-deazapyrimidine carbocyclic nucleosides related to cytidine and uridine” (1991).

Key:
Assay type in all cases: functional
Details in all cases: Mus musculus
L1210 [1] = assay: Compound was evaluated for the ability to inhibit L1210 tumor cell growth a concentration of 10 uM
Outline: (§1)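 L1210 cells seeded at 0.15 × 10^5 cells/mL in Fisher's medium with 10% heat-inactivated horse serum. Drug exposure was continuous for 48 h, and cell number was counted with a Coulter counter. Percent inhibition was calculated relative to untreated control cultures, which reached 4.5 × 10^5 cells/mL.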

L1210 [2] = assay: Compound was evaluated for the ability to inhibit L1210 tumor cell growth a concentration of 100 uM; outline: as §1
L1210 [3] = assay: Compound was evaluated for the ability to inhibit L1210 tumor cell growth a concentration of 1 uM; outline: as §1
L1210 [4] = assay: Compound was evaluated for the ability to inhibit L1210 tumor cell growth a concentration of 1000 uM; outline: as §1

Molecule `Nc1ccn([C@@H]2C=C(CO)[C@@H](O)[C@H]2O)c(=O)n1` has an inhibition at 10 µM (L1210 [1]) of 93%, an inhibition at 100 µM (L1210 [2]) of 93% and an inhibition at 1 µM (L1210 [3]) of 93%.

Work on `Nc1ccn([C@@H]2C=C(CO)[C@@H](O)[C@H]2O)c(=O)c1` yielded an inhibition at 10 µM (L1210 [1]) of 0%, an inhibition at 100 µM (L1210 [2]) of 0% and an inhibition at 1 µM (L1210 [3]) of 0%. It also gave an inhibition at 1000 µM (L1210 [4]) of 15%.

For `O=c1cc(O)ccn1[C@@H]1C=C(CO)[C@@H](O)[C@H]1O`, the inhibition at 10 µM (L1210 [1]) was 45%, the inhibition at 100 µM (L1210 [2]) was 66% and the inhibition at 1 µM (L1210 [3]) was 8%. For the same molecule, the inhibition at 1000 µM (L1210 [4]) was 75%.
